Reference: ChEMBL document CHEMBL1151755, “Crystal structure of the peroxisome proliferator-activated receptor gamma (PPARgamma) ligand binding domain complexed with a novel partial agonist: a new region of the hydrophobic pocket could be exploited for drug design” (J Med Chem, 2008)

Assays:
[1] = molecular target: T1, Peroxisome proliferator-activated receptor alpha (Homo sapiens) (UniProt Q07869); assay: Agonist activity at PPARalpha ligand binding domain expressed in human Hep G2 cells co-transfected with Gal4-DBD by luciferase reporter gene assay relative to Wy 14,643; format: cell-based; settings: HepG2
T1 sequence (whole entry): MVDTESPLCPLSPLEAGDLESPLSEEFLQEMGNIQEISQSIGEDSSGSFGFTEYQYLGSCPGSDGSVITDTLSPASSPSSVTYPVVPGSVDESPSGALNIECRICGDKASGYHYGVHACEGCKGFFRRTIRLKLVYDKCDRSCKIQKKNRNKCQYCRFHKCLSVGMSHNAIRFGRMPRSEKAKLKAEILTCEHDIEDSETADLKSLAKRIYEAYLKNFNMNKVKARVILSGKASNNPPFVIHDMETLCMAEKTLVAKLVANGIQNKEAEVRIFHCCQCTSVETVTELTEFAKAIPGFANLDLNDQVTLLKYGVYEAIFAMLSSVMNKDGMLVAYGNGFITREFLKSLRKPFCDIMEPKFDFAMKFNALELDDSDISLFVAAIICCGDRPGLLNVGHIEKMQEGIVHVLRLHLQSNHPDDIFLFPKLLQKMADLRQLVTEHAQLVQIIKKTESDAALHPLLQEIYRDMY
How it was run: (§1)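 HepG2 cells received the Gal4-receptor LBD construct (50 ng), pGal4UAS-luciferase (100 ng) and pCMVβ (300 ng) by calcium phosphate coprecipitation for 4 h. They were then treated in serum-free DMEM/F-12 with ligand or 0.1% ethanol for 20 h. Luciferase was normalized to β-galactosidase, and efficacy was expressed as percent of the Wy 14,643 maximum (100%). Values are mean ± SEM of 3–5 experiments in triplicate.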

[2] = molecular target: T2, Peroxisome proliferator-activated receptor alpha (Homo sapiens, UniProt Q07869); assay: Agonist activity at PPARalpha ligand binding domain expressed in human Hep G2 cells co-transfected with Gal4-DBD by luciferase reporter gene assay; format: cell-based, HepG2
T2 sequence (Q07869 whole entry): T1 sequence (whole entry)
How it was run: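 Gal4-LBD fusion vector (50 ng) was co-transfected with pGal4UAS-luciferase (100 ng) and pCMVβ β-galactosidase normalizer (300 ng) into HepG2 cells by calcium phosphate for 4 h. Cells were washed, then given serum-free DMEM/F-12 with ligand or 0.1% ethanol vehicle for 20 h. Luciferase was normalized to β-galactosidase. EC50 came from concentration-response curves, mean ± SEM of 3–5 independent experiments in triplicate.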

[3] = molecular target: T3, Peroxisome proliferator-activated receptor alpha (Mus musculus) (UniProt P23204); assay: Agonist activity at mouse PPARalpha ligand binding domain expressed in human Hep G2 cells co-transfected with Gal4-DBD by luciferase reporter gene assay relative to Wy 14,643; format: cell-based; settings: HepG2; how it was run: as §1
T3 sequence (whole entry): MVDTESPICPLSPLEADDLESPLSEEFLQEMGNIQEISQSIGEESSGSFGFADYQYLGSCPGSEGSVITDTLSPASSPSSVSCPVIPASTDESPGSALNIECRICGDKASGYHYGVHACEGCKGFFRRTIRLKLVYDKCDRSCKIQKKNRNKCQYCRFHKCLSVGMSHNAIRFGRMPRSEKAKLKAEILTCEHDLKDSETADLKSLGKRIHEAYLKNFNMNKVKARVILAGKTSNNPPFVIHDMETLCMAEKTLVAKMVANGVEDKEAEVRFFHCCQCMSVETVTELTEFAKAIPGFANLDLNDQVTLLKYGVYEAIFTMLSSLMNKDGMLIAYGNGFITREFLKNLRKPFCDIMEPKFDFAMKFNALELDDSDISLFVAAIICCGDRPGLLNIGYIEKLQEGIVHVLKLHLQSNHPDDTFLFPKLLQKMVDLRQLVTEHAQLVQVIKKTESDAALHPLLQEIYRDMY

[4] = molecular target: T1, Peroxisome proliferator-activated receptor alpha (Homo sapiens); assay: Agonist activity at human PPARalpha ligand binding domain expressed in human Hep G2 cells co-transfected with Gal4-DBD by luciferase reporter gene assay relative to Wy 14,643; format: cell-based; settings: HepG2; how it was run: as §1

SMILES	Efficacy [1] [%]	EC50 [2] [nM]	Efficacy [3] [%]	Efficacy [4] [%]
O=C(O)[C@H](Cc1ccccc1)Oc1ccc(Cc2ccccc2)cc1	107	11		
O=C(O)[C@H](Cc1ccccc1)Oc1ccc(CCc2ccccc2)cc1	83	150		
Cc1cccc(Nc2cc(Cl)nc(SCC(=O)O)n2)c1C			100	100
